In ChEMBL document CHEMBL5352427, “Isoquinolone derivatives as lysophosphatidic acid receptor 5 (LPA5) antagonists: Investigation of structure-activity relationships, ADME properties and analgesic effects” (Eur J Med Chem, 2022):
The source made the active and inactive calls. No rule for the calls is given here.

How the values were obtained:
Format in all cases: functional, cell-based
[1] = target: T1, Lysophosphatidic acid receptor 5 (Homo sapiens, UniProt Q9H1C0); experiment: Agonist activity at human LPA5 receptor expressed in RH7777 cells assessed as calcium mobilization incubated for 15 mins by FLIPR method
Outline: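 RH7777 cells stably expressing hLPA5, plated 20,000/well in 0.2% FBS medium 18–20 h, loaded 45 min at 37 °C with Calcium 5 dye in HBSS/20 mM HEPES/2.5 mM probenecid pH 7.4. […] Duplicates.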

[2] = target: T1, Lysophosphatidic acid receptor 5; experiment: Antagonist activity at human LPA5 receptor expressed in RH7777 cells assessed as inhibition of EC80 concentration of hexadecyl LPA-induced calcium mobilization incubated for 15 mins by FLIPR method relative to hexadecyl LPA
[3] = target: T1, Lysophosphatidic acid receptor 5; experiment: Antagonist activity at human LPA5 receptor expressed in RH7777 cells assessed as inhibition of EC80 concentration of hexadecyl LPA-induced calcium mobilization incubated for 15 mins by FLIPR method
[4] = target: T1, Lysophosphatidic acid receptor 5; experiment: Antagonist activity at human LPA5 receptor expressed in RH7777 cells assessed as inhibition of EC80 concentration of LPA-induced cAMP accumulation preincubated for 30 mins followed by Eu-cAMP tracer addition and measured after 1 hr by TR-FRET assay relative to hexadecyl LPA; details: filed as antagonist
Outline: (§1)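 hLPA5-RH7777 cells, switched to 0.2% FBS medium 20 h prior, lifted with versene, 2,000 cells/well in HBSS/5 mM HEPES/0.1% BSA/0.5 mM IBMX pH 7.4. Compound dilutions with hexadecyl LPA 16:0 EC80 (300 nM) plus forskolin, 30 min room temperature; LANCE Ultra Eu-cAMP tracer/ULight-anti-cAMP 1 h; TR-FRET 665 nm converted to cAMP via standard curve. Three-parameter logistic IC50; ≥3 experiments in duplicate.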

[5] = target: T1, Lysophosphatidic acid receptor 5; experiment: Antagonist activity at human LPA5 receptor expressed in RH7777 cells assessed as inhibition of EC80 concentration of LPA-induced cAMP accumulation preincubated for 30 mins followed by Eu-cAMP tracer addition and measured after 1 hr by TR-FRET assay; outline: as §1

T1 sequence (Q9H1C0 whole entry): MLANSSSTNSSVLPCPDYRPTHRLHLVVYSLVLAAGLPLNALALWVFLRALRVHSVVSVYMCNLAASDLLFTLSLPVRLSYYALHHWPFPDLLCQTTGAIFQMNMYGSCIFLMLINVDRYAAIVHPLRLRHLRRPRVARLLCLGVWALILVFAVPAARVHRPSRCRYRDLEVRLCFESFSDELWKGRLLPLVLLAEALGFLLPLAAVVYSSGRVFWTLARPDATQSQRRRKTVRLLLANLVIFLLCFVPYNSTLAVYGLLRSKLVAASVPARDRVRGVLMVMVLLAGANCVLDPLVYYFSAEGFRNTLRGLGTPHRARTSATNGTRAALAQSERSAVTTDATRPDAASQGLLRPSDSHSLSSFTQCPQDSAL

SMILES | Activity [1] | inhibition ([2]; filed as antagonist) [%] | IC50 [3] [nM] | inhibition [4] [%] | inhibition [2] [%] | EC50 [5] [nM] | EC50 [3] [nM]
COc1cc2c(C(=O)N3CCC(C)(C)CC3)cn(-c3cccc(N(C)C)c3)c(=O)c2cc1OC | inactive | 90 | 1100 | – | – | – | –
COc1cc2c(C(=O)N3CCC(C#N)CC3)cn(-c3cccc(N(C)C)c3)c(=O)c2cc1OC | inactive | 89 | 102 | 92 | – | – | –
COc1cc2c(C(=O)N3CCC(F)CC3)cn(-c3ccc4occc4c3)c(=O)c2cc1OC | inactive | 88 | 1490 | – | – | – | –
CCCCCNC(=O)c1cn(-c2cccc(N(C)C)c2)c(=O)c2cc(OC)c(OC)cc12 | inactive | – | > 10000 | – | – | – | –
C#CC1CCN(C(=O)c2cn(-c3cccc(N(C)C)c3)c(=O)c3cc(OC)c(OC)cc23)CC1 | inactive | 105 | 46 | 101 | – | – | –
COc1cc2c(C(=O)N3CCC(C(F)(F)F)CC3)cn(-c3cccc(N(C)C)c3)c(=O)c2cc1OC | inactive | 87 | 1560 | – | – | – | –
COc1cc2c(C(=O)N3CCCCC3)cn(-c3cccc(OC(C)C)c3)c(=O)c2cc1OC | inactive | 100 | 630 | – | – | – | –
COc1cc2c(C(=O)N3CCCC3)cn(-c3cccc(N(C)C)c3)c(=O)c2cc1OC | inactive | – | > 10000 | – | – | – | –
COc1cc2c(C(=O)N3C4CCC3CC4)cn(-c3cccc(N(C)C)c3)c(=O)c2cc1OC | inactive | – | > 10000 | – | – | – | –
COc1cc2c(C(=O)N3CCCCC3)cn(-c3cccc(C(C)C)c3)c(=O)c2cc1OC | inactive | 105 | 63 | – | – | – | –
COc1cc2c(C(=O)N3CCC3)cn(-c3cccc(N(C)C)c3)c(=O)c2cc1OC | inactive | – | > 10000 | – | – | – | –
COc1cc2c(C(=O)N3CCCCC3)cn(-c3cccnc3)c(=O)c2cc1OC | inactive | – | > 10000 | – | – | – | –
COc1cc2c(C(=O)N3CCCCC3)cn(-c3cccc(C(N)=O)c3)c(=O)c2cc1OC | inactive | – | > 10000 | – | – | – | –
COc1cc2c(=O)n(-c3cccc(N(C)C)c3)cc(C(=O)N3CCC(F)CC3)c2cc1OC(C)C | inactive | 96 | 369 | – | – | – | –
COc1cc2c(C(=O)N3CCCCC3)cn(-c3ccc4scc(C)c4c3)c(=O)c2cc1OC | inactive | 105 | 32 | – | – | – | –
COc1cc2c(C(=O)N3CCCC(C)C3)cn(-c3cccc(N(C)C)c3)c(=O)c2cc1OC (racemic) | inactive | 104 | 260 | – | – | – | –
COc1cc2c(C(=O)NCc3ccccc3)cn(-c3cccc(N(C)C)c3)c(=O)c2cc1OC | inactive | – | > 10000 | – | – | – | –
COc1cc2c(C(=O)N3CCCCC3)cn(-c3ccc4sccc4c3)c(=O)c2cc1OC | inactive | 101 | 640 | – | – | – | –

SMILES | Activity [1] | inhibition ([2]; filed as antagonist) [%] | IC50 [3] [nM] | inhibition [4] [%] | inhibition [2] [%] | EC50 [5] [nM] | EC50 [3] [nM]
COc1cc2c(C(=O)N3CCCCC3)cn(-c3ccc4occc4c3)c(=O)c2cc1OC | inactive | 93 | 1100 | – | – | – | –
COc1cc2c(=O)n(-c3cccc(N(C)C)c3)cc(C(=O)N3CCC(F)CC3)c2cc1OCc1cccc2ccccc12 | inactive | – | > 10000 | – | – | – | –
COc1cc2c(C(=O)N3CCCCC3)cn(-c3ccccn3)c(=O)c2cc1OC | inactive | – | > 10000 | – | – | – | –
COc1cc2c(C(=O)N(C)C)cn(-c3cccc(N(C)C)c3)c(=O)c2cc1OC | inactive | – | > 10000 | – | – | – | –
COc1cc2c(C(=O)N3CCC(OC)CC3)cn(-c3cccc(N(C)C)c3)c(=O)c2cc1OC | inactive | 89 | 640 | – | – | – | –
COc1cc2c(C(=O)N3CCCCC3)cn(-c3cccc(C(=O)N(C)C)c3)c(=O)c2cc1OC | inactive | – | > 10000 | – | – | – | –
COc1cc2c(C(=O)N3CCCCC3)cn(-c3ccc4onc(C)c4c3)c(=O)c2cc1OC | inactive | 56 | 3900 | – | – | – | –
COc1cc2c(C(=O)NC3CCCC3)cn(-c3cccc(N(C)C)c3)c(=O)c2cc1OC | inactive | – | > 10000 | – | – | – | –
COc1cc2c(=O)n(-c3cccc(N(C)C)c3)cc(C(=O)N3CCC(F)CC3)c2cc1O | inactive | 93 | 1370 | – | – | – | –
COc1cc2c(=O)n(-c3cccc(N(C)C)c3)cc(C(=O)N3CCC(F)CC3)c2cc1OCC(F)(F)F | inactive | 74 | 2500 | – | – | – | –
COc1cc2c(C(=O)N3CCCCCCC3)cn(-c3cccc(N(C)C)c3)c(=O)c2cc1OC | inactive | 109 | 301 | – | – | – | –
COc1cc2c(C(=O)N3C4CCCC3CC4)cn(-c3cccc(N(C)C)c3)c(=O)c2cc1OC | inactive | 103 | 230 | – | – | – | –
COc1cc2c(C(=O)N3CCC(C)CC3)cn(-c3cccc(N(C)C)c3)c(=O)c2cc1OC | inactive | 105 | 160 | – | – | – | –
COc1cc2c(C(=O)N3CCC(c4ccc(F)cc4F)CC3)cn(-c3cccc(N(C)C)c3)c(=O)c2cc1OC | inactive | – | > 10000 | – | – | – | –
COc1cc2c(=O)n(-c3cccc(N(C)C)c3)cc(C(=O)N3CCC(F)CC3)c2cc1OCc1ccccn1 | inactive | – | > 10000 | – | – | – | –
COc1cc2c(=O)n(-c3cccc(N(C)C)c3)cc(C(=O)N3CCC(F)CC3)c2cc1OC1CCCCC1 | inactive | 96 | 510 | – | – | – | –
COc1cc2c(C(=O)Nc3ccccc3)cn(-c3cccc(N(C)C)c3)c(=O)c2cc1OC | inactive | – | > 10000 | – | – | – | –

Results, then the compound that gave them:

Activity [1] | inhibition ([2]; filed as antagonist) [%] | IC50 [3] [nM] | inhibition [4] [%] | inhibition [2] [%] | EC50 [5] [nM] | EC50 [3] [nM] | SMILES
inactive | 108 | 1190 | – | – | – | – | COc1cc2c(C(=O)N3CCC(c4ccccc4)CC3)cn(-c3cccc(N(C)C)c3)c(=O)c2cc1OC
inactive | – | > 10000 | – | – | – | – | CN(C)c1cccc(-n2cc(C(=O)N3CCC(F)CC3)c3ccccc3c2=O)c1
inactive | 103 | 890 | – | – | – | – | COc1cc2c(=O)n(-c3cccc(N(C)C)c3)cc(C(=O)N3CCC(F)CC3)c2cc1OC1CCCC1
inactive | 91 | 91 | – | – | – | – | CC#CC1CCN(C(=O)c2cn(-c3cccc(N(C)C)c3)c(=O)c3cc(OC)c(OC)cc23)CC1
inactive | 74 | 1760 | – | – | – | – | COc1cc2c(C(=O)N3CCCCC3)cn(-c3cccc(C(C)=O)c3)c(=O)c2cc1OC
inactive | 107 | 173 | – | – | – | – | COc1cc2c(C(=O)N3CCCCC3)cn(-c3cccc(C(C)(C)C)c3)c(=O)c2cc1OC
inactive | 86 | 4320 | – | – | – | – | COc1cc2c(C(=O)N3CCCc4ccccc43)cn(-c3cccc(N(C)C)c3)c(=O)c2cc1OC
inactive | 111 | 230 | – | – | – | – | CCCCCOc1cc2c(C(=O)N3CCC(F)CC3)cn(-c3cccc(N(C)C)c3)c(=O)c2cc1OC
inactive | – | > 10000 | – | – | – | – | COc1cc2c(C(=O)N3CCCCC3)cn(-c3ccncc3)c(=O)c2cc1OC
inactive | – | 320 | – | 33 | – | – | COc1cc2c(C(=O)N(C)OC)cn(-c3cccc(N(C)C)c3)c(=O)c2cc1OC
inactive | – | > 10000 | – | – | – | – | CCNC(=O)c1cn(-c2cccc(N(C)C)c2)c(=O)c2cc(OC)c(OC)cc12
inactive | – | > 10000 | – | – | – | – | COc1ccc2c(=O)n(-c3cccc(N(C)C)c3)cc(C(=O)N3CCC(F)CC3)c2c1
inactive | 71 | 2200 | – | – | – | – | COc1cc2c(C(=O)N3CCOCC3)cn(-c3cccc(N(C)C)c3)c(=O)c2cc1OC
inactive | – | > 10000 | – | – | – | – | COc1cc2c(C(=O)C3CCCCC3)cn(-c3cccc(N(C)C)c3)c(=O)c2cc1OC
– | – | – | – | – | 95 | 15 | CCCCCCCCCCCCCCCCOC[C@@H](O)COP(=O)(O)O
inactive | 108 | 210 | – | – | – | – | COc1cc2c(C(=O)N3CCCCC3)cn(-c3ccc4cccc(C)c4c3)c(=O)c2cc1OC
inactive | 109 | 480 | – | – | – | – | CCCOc1cc2c(C(=O)N3CCC(F)CC3)cn(-c3cccc(N(C)C)c3)c(=O)c2cc1OC
inactive | – | > 10000 | – | – | – | – | COc1cc2c(C(=O)N(C)Cc3ccncc3)cn(-c3cccc(N(C)C)c3)c(=O)c2cc1OC
inactive | 98 | 990 | – | – | – | – | COc1cc2c(C(=O)N3CCCCC3C)cn(-c3cccc(N(C)C)c3)c(=O)c2cc1OC (racemic)
inactive | 96 | 1060 | – | – | – | – | COc1ccc2c(C(=O)N3CCC(F)CC3)cn(-c3cccc(N(C)C)c3)c(=O)c2c1
inactive | – | > 10000 | – | – | – | – | COc1cc2c(C(=O)N3CCC(C(N)=O)CC3)cn(-c3cccc(N(C)C)c3)c(=O)c2cc1OC
